STAT3 blocker: IL-6 driven STAT3 reporter inhibitors, primary screen, U3A cells, luciferase, luminescence, MLSCN library; IL-6 STAT3-luciferase reporter; host cell line lacks STAT1; inhibition, % at 5.5 µM; 0.89% of 190,000 active; AID 862, 2007;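 active = inhibition above the mean inhibition across all screened compounds plus 3 SD, cut at about 44% in these data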;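 note: 0% = DMSO only wells and 100% = 100 µM nifuroxazide control wells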
STAT3 activator: IL-6 driven STAT3 reporter potentiators, primary screen, U3A cells, luciferase, luminescence, MLSCN library. AID 871, 2007. activation (% of control), % at 5.6 µM. 0.91% of 190,000 active. IL-6 STAT3-luciferase reporter; 100% = signal with IL-6 EC80 alone;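 active = activation above the screen-wide mean of compound activation plus 3 SD, cut at about 130% in these data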;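 note: 0% = background luminescence of wells with medium and substrate only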
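Detection: reporter luminescence signal / Assay system: STAT1-lacking human U3A cells, STAT3 luciferase reporter / Incubation: compound pre-incubation 1 h before IL-6, then 6 h stimulation at 37 °C / Control set: IL-6-only high control / Read-out: % activation relative to IL-6 control / Probe or stimulus: Interleukin-6, 33 ng/mL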
STAT1 blocker: STAT1 signaling inhibitors, primary screen, cell-based, HTS, luciferase reporter; NIH 3T3 STAT1-luciferase reporter, IFN-gamma, luminescence; inhibition, % at 5.5 µM; 0.35% of 200,000 active;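 active = inhibition above a set limit, the mean inhibition across all tested compounds plus 3 SD, cut at about 34% in these data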;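 note: 0% = IFN-gamma with DMSO and 100% = IFN-gamma with 300 µM nifuroxazide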
STAT1 act: STAT1 signaling activators, primary screen, cell-based, HTS, luciferase reporter. activation (% of control), % at 5.5 µM. AID 932, 2007. NIH 3T3 STAT1-luciferase reporter, IFN-gamma, luminescence; 100% = IFN-gamma alone, no compound. 2.6% of 200,000 active;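 active = activation above the screen-wide mean activation plus 3 SD, cut at about 130% in these data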;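 note: raw ratio to IFN-gamma control signal so 100% means no change and 0% no light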
APP 5'UTR act: activators of APP 5'UTR luciferase reporter, primary screen, SH-SY5Y cells; activation, % at 2 µM; AID 1276, 2008; 1% of 190,000 active; SH-SY5Y APP 5'UTR luciferase reporter, luminescence; zero percent = DMSO vehicle wells;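 active = activation above a set limit, based on mean plus 3 SD of controls, cut at about 140% in these data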
NF-kB expr up: activators of NF-kB expression in neurons, primary screen, cell-based, HTS. human neuronal cells, NF-kB reporter expression; stronger effect = higher value. fold change at 12.5 µM. 1.6% of 190,000 active. AID 1239, 2008; in the data active = fold change above about 3.3
* hit, by the source's call; · = no result shown. Only some compounds are listed: those with a hit (about 4.9% of all), similar ones and a draw of the others.

SMILES	STAT3 blocker	STAT3 activator	STAT1 blocker	STAT1 act	APP 5'UTR act	NF-kB expr up
O=C(O)COn1c(-c2ccccc2)nc2ccc([N+](=O)[O-])cc21	-7	113	-48	143*	39	0.91
Cn1nnnc1SCc1ccc(C(=O)Nc2ccccc2F)cc1	18	93	-7	106	44	1.5
COC(=O)c1ccc(N2C(=O)Nc3ccccc3N2O)cc1	-3	109	-7	106	6	0.9
CCCCCC(=O)O[C@]1(C(C)=O)CC[C@H]2[C@@H]3CCC4=CC(=O)CC[C@]4(C)[C@H]3CC[C@@]21C	-4	106	-5	105	54	1
C(=N\Nc1nc(-c2ccccc2)cs1)/c1ccncc1	6	97	-56	149*	92	2.9
COCCCNC(=O)/C(C#N)=C/c1cc(C)[nH]c1C	-11	112	-6	104	9	1.2
Cc1c(N=NC2=C(O)CCCC2=O)c(=O)n(-c2ccccc2)n1C	0	102	7	93	13	1.2
COc1ccc(-c2nnc(SCC(=O)c3cc(C)n(Cc4cccs4)c3C)o2)cc1	-1	104	2	98	5	1.8
CC(C)C(=O)NNc1nc2ccccc2s1	17	88	-35	132*	28	2
COc1ccc(CCC(=O)Nc2sccc2C#N)cc1	14	92	-30	130*	130	2.4
O=C(NC(Nc1nc2ccc([N+](=O)[O-])cc2s1)(C(F)(F)F)C(F)(F)F)c1cccnc1	71*	42	46*	59	-1	0.48
Cc1cccn2c(CNCC3(c4ccccc4)CCCC3)c(C(=O)N3CCOCC3)nc12	-8	109	-1	100	-6	0.42
O=C(Nc1cccc(Cl)c1)Nc1cc(S(=O)(=O)N2CCOCC2)ccc1N1CCCC1	-4	101	15	87	-5	0.95
CC(NC(=O)C(=O)NCCC1=CCCCC1)c1ccccc1 (configuration not stated)	12	93	2	98	-9	1.1
[O-]/[N+](=C/c1ccc(F)cc1)c1ccc(Cl)cc1	-17	120	-15	114	39	4*
Cc1cc(C)nc(NC(=O)/C=C/c2ccccc2Cl)c1	-13	111	-28	126	110	3.2
C(=C\c1nc(-c2ccncc2)no1)/c1ccccc1	13	94	-54	150*	116	·
N#Cc1ccc(OCC(=O)N/N=C2/CC(c3ccccc3)Oc3ccccc32)cc1 (configuration not stated)	3	97	-6	106	6	1.2
Cc1nc(NC2=NCN(CCN3CCOCC3)CN2)nc2c(C)cccc12	-89	176*	0	100	36	·
COc1ccccc1N/N=C(\C#N)C(=N)N1CCOCC1	5	98	-5	103	1	1.1
Cc1ccc(/C(N)=N/OC(=O)c2cccc(F)c2)cc1	-34	128	-40	137*	15	4.6*
Nc1cc(=O)[nH]c(=O)n1CC1CC1	2	96	8	93	2	1.3
CCn1c(/C=C/c2ccccc2)nc2ccccc21	21	86	-37	133*	205*	7*
CC(/C=N/NC(=O)Cc1cccs1)=C\c1ccccc1	-17	115	-26	124	77	1.9
COc1ccccc1-c1cc(C(=O)NCCc2ccccc2)no1	9	98	-21	120	51	3.8*
SMILES	STAT3 blocker	STAT3 activator	STAT1 blocker	STAT1 act	APP 5'UTR act	NF-kB expr up
COc1ccc(C(=O)/C=C/Nc2ccc(C)cn2)cc1OC	10	95	-46	143*	145*	5.2*
O=C(/C=C/c1ccccc1)c1ccccn1	1	108	-18	116	10	1.2
Cc1ccc(-c2ccc(CCC(=O)O)n2NC(N)=S)cc1	9	96	4	96	6	1.1
O=C(Nc1nc2ccccc2[nH]1)c1ccccc1[N+](=O)[O-]	-6	106	-41	136*	17	2.2
O=C(/C=C/c1ccccc1Cl)Nc1ccc(Cl)cn1	11	94	-22	118	111	·
Cc1ccccc1CNc1nnnn1C	6	99	-4	101	4	1.3
O=C(Nc1ccc([N+](=O)[O-])cc1)C(Cc1ccccc1)N1C(=O)c2cccc3cccc(c23)C1=O (configuration not stated)	-44	135*	0	100	8	0.97
Nc1ccc2c(c1)sc1ccccc12	11	94	-33	130*	11	2.2
C=CCOC(=O)c1[nH]c2c(c1C)C(=O)CC(c1ccco1)C2 (configuration not stated)	-36	130	5	97	-97	4.7*
O=C(N/N=C/c1ccccc1Cl)c1[nH]c2ccc(Br)cc2c1-c1ccccc1	-40	135*	-4	104	-96	4.1*
O=C(Nc1ccc(Cl)cc1)OCc1ccccn1	4	98	-42	144*	71	2.6
COc1cc(NS(=O)(=O)c2ccc(NC(=S)NC(=O)/C=C/c3ccco3)cc2)ncn1	8	97	8	91	-3	1.1
COC(=O)c1ccc(COc2cc([N+](=O)[O-])cc3cccnc23)o1	3	100	4	95	-3	1.3
COc1ccc(/C(N)=N/OC(=O)c2ccc3c(c2)OCO3)cc1OC	-7	110	-18	116	44	2.1
O=C(CN1C(=O)C2C3c4ccccc4C(c4ccccc43)C2C1=O)Nc1ccccc1C(=O)O (configuration not stated)	-2	104	-3	103	-10	1.2
CCOC(=O)C1=C(NC(=S)NC(=O)c2ccccc2)c2ccccc2CC1(C)CC (configuration not stated)	-14	117	9	92	-16	0.57
Cc1ccc(NC(=O)c2ccc([N+](=O)[O-])o2)cc1C	32	76	-56	148*	-44	·
CC(Cc1ccccc1)NC(=O)c1ccc([N+](=O)[O-])cc1 (configuration not stated)	-7	109	-48	143*	104	3.1
CCOc1ccc(OCc2ccc(C(=O)N3CCOCC3)cc2)cc1	4	99	-11	101	20	1.2
COc1ccc(OC)c(S(=O)(=O)n2nnc3cc(Cl)ccc32)c1	5	98	5	95	7	1.1
N#C/C(=N\Nc1cccc(Cl)c1)C(=O)c1ccccc1	12	95	7	94	-1	0.62
CN(C)c1ccc(C(=O)c2ccccc2)cc1	1	100	-21	120	65	1.8
COc1ccccc1C(=O)NNC(=O)c1cccc(F)c1	10	94	-51	146*	129	2.3
Oc1ccc(Nc2nc(-c3ccc(O)cc3)cs2)cc1	34	74	3	97	62	2.6

Screens deposited in PubChem by several laboratories.
